# According to PubChem BioAssay:
# A number with no mark means an inactive call. Records with an inconclusive call do not appear. Calls of active or inactive are those of the source.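 How the source made its calls, unless noted: active means RAM network inhibition above 8.4% in each of two replicates, 3 SD over the compound average; inconclusive means above 8.4% inhibition in only one replicate; inactive means 8.4% inhibition or less in each replicate.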
# Assays:
# [1] = S. cerevisiae growth inhibition in permissive medium (OD615), pilot counter-assay for S. cerevisiae lifespan shortening project, permissive growth control (AID 705;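 active means growth inhibition above 25% in both replicates, a cutoff set 3 SD above the mean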); conditions: OD615, 24 h, at 10 µM, hits give high values
# In short: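 System: Engineered DeaD yeast | Buffer or medium: SC raffinose/galactose permissive medium | Doses: 10 µM single dose, 0.25% DMSO | Times: 24 h exposure, 30 °C | Measured by: OD615 turbidity read | Read-out: Yeast growth inhibition indicated by reduced 24 h OD615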
# [2] = S. cerevisiae growth inhibition in restrictive medium, OD615, pilot screen, restrictive growth control, yeast lifespan reduction project (AID 706;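 active means growth inhibition above a set limit, 3 SD over mean compound inhibition, in both replicates, cut at about 43% in these data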;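 further: modified DeaD lifespan yeast strain shifted to restrictive glucose medium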); conditions: OD615, 48 h, at 10 µM, hits give high values
# In short: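 Assay system: engineered S. cerevisiae DeaD strain; Buffer or medium: CSMM-D glucose medium; Dosing: 10 µM compound, 0.25% DMSO; Times: cell pre-growth 4 h, compound exposure 48 h, 30 °C; Detection: absorbance (optical density) measured at 615 nm.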
# [3] = doxorubicin toxicity protection in MRP-1 cells – H69AR cells, CellTiter-Glo, duplicate, MRP-1 activator project, pilot screen (AID 807;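 active means viability increase at or above a cutoff of the median across tested compounds plus 3 SD, cut at about 8.5% in these data, passing the limit was not always enough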;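 further: compound pretreatment 18-22 h then 72 h combined with doxorubicin; 0% = doxorubicin alone and 100% = vehicle without doxorubicin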); conditions: H69AR viability with doxorubicin, CellTiter-Glo luminescence; at 10 µM; hits give high values
# [4] = viability of HCT116 without oncogenic beta-catenin – human colon tumor cells, pilot screen (AID 823;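 active means cell viability at or below a set limit in both duplicate runs, the limit being the all-compound median minus 4 SD, cut at about 23% in these data, passing the limit was not always enough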;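 further: 0% = wells killed by 20 µM Hyamine and 100% = untreated DMSO cell wells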); conditions: HCT116 beta-catenin knockout viability, CellTiter-Glo, 60 h; at 10 µM; hits give low values
# [5] = viability of PTEN-null HCT116 cells – cell-based, HCT116 clonal line, CellTiter-Glo, pilot screen (AID 824;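 active means viability at or below 27.92% in each of two runs, the all-compound median minus 4 SD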;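 further: 0% = 20 µM Hyamine control and 100% = vehicle cell control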); conditions: HCT116 PTEN-deleted viability, 60 h, at 10 µM, hits give low values
# [6] = RAM pathway blockade in budding yeast – dse1pr::URA3 reporter, 5-FOA selection, pilot screen (AID 869;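 active means inhibition over a set limit, the all-compound mean plus 3 SD, in both replicate runs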;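 further: 0% = DMSO wells with no growth and 100% = 10 µM 1-NA-PP1 with full growth; RAM network block rescues cells from 5-FOA so hits raise OD615 growth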); conditions: S. cerevisiae dse1pr::URA3 5-FOA growth, OD615, 2 d; at 10 µM; hits give high values; strain carries analog-sensitive mutant Cbk1 kinase
# [7] = RAM signaling pathway blockade in yeast – S. cerevisiae, Pdr1DBD-CYC8 efflux-inhibited sensitized strain, primary screen (AID 1298);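 further: 0% = DMSO untreated cells without growth and 100% = 10 µM 1-NA-PP1 full growth; higher means more yeast growth rescued from 5-FOA killing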; conditions: S. cerevisiae cbk1-as DSE1-URA3 strain, 5-FOA growth OD615, 2 d; at 50 µM; hits give high values
SMILES,growth inhibition [1],growth inhibition [2],viability increase [3],viability [4],viability [5],inhibition [6],RAM network inhibition [7]
COc1ccc(N(CC(=O)Nc2ccc3c(c2)OCO3)S(=O)(=O)c2ccccc2)c(OC)c1,-7.79%,-13.1%,-2.07%,71.8%,75.6%,2.93%,9.79%
CCOc1ccc(NC(=O)c2cnc3scc(C)n3c2=O)cc1,-17.7%,3.42%,-1.16%,101%,98.9%,2.76%,8.45%
CCOc1cccc(NC(=O)Cc2cccs2)c1,-8.74%,-0.895%,-1.86%,94.1%,84.6%,1.06%,4.72%
O=C(CS(=O)(=O)c1cn(Cc2cccc(F)c2)c2ccccc12)N1CCOCC1,-9.09%,-22%,-3.47%,91.1%,88.8%,2.82%,6%
O=C(Cn1cnc2c(nnn2Cc2ccc(Cl)cc2)c1=O)N1CCN(c2ccccc2)CC1,-7.16%,-12.6%,3.63%,82.3%,80.5%,1.98%,6.43%
CCOC(=O)CC1C(=O)NCCN1Cc1cccc(OC)c1 (stereo not given),-12.5%,-6.96%,0.71%,100%,108%,0.17%,1.79%
Cc1noc(C)c1S(=O)(=O)N1CCC(C(=O)N2CCC(N3CCCCC3)CC2)CC1,-7.79%,2.65%,0.18%,101%,102%,1.78%,-0.93%
CCn1c2ccccc2c2nnc(SCC(=O)c3ccccc3)nc21,-1.37%,13.5%,-2.35%,94.8%,90.7%,2.33%,6.1%
CN1CCN(C(=O)c2ccccc2NC(=O)Cc2ccccc2)CC1,-12.3%,1.69%,-1.06%,98.4%,103%,1.83%,1.81%
O=C(NCc1ccco1)N1c2ccccc2Sc2ccccc21,-12.9%,-8.64%,-4.68%,88%,91.6%,0.805%,4.32%
O=C(COC(=O)C1CC(=O)N(C2CCCCC2)C1)c1ccc(F)cc1 (stereo not given),-2.56%,0.43%,-2.49%,108%,101%,0.95%,2.97%
Oc1c(C(c2cccs2)N2CCOCC2)sc2ncnn12 (stereo not given),11.1%,-3.88%,0.31%,105%,101%,0.895%,5.2%
COc1ccc(OCCNS(=O)(=O)c2ccccc2)cc1,-18.1%,-18.5%,0.87%,94.5%,97.2%,0.965%,1.42%
CCn1c(=O)c2cc(C(=O)NCCN3CCOCC3)sc2c2ccccc21,-7.14%,-3.89%,-4.73%,92.2%,76.1%,2.47%,1.02%
N#CCc1nc2n(n1)Cc1ccccc1-2,-6.24%,-25.7%,0.02%,105%,96.8%,3.54%,2.06%
CC1CCN(C(=O)CSc2nnc(Cn3c(=O)sc4ccccc43)n2C)CC1,-3.65%,-5%,-0.3%,121%,112%,0.075%,3.13%
Cc1cc(C)cc(OCCCCCNCCO)c1,-8.19%,-14.7%,-3.03%,87.6%,86.5%,2.79%,2.47%
CCN(CC)CCNC(=O)c1cc2c(-c3ccc(Cl)cc3)nn(C)c2s1,-4.4%,2.85%,-8.35%,2.18% (active),1.95% (active),0.905%,4.19%
O=C1CC(c2ccc(S(=O)(=O)NCc3ccccc3)cc2)CN1 (stereo not given),-7.82%,-21%,-2.13%,101%,87.9%,1.56%,1.23%
COCCN1C(=O)c2oc3ccccc3c(=O)c2C1c1ccc(O)c(OC)c1 (stereo not given),-9.35%,-0.41%,-3.27%,97.5%,93.2%,0.49%,8.37%
CCCc1cc(=O)[nH]c(SCC(=O)NC2CCCCC2)n1,2.37%,0.01%,-1.41%,89.5%,94.8%,0.82%,0.46%
O=C(CCN1C(=O)c2ccccc2C1=O)N1CCN(Cc2ccc(Cl)cc2Cl)CC1,-8.77%,-18%,1.45%,98.3%,104%,1.12%,7.67%
CN(C)S(=O)(=O)c1ccc(C(=O)Nc2ccc(F)cc2F)cc1,-14.5%,0.42%,1.08%,95.5%,94.4%,0.29%,2.9%
COc1ccc(CNC(=O)CCS(=O)(=O)c2cccc3nonc23)cc1,-4.22%,-26.3%,-2.89%,95.8%,100%,1.94%,6.09%
CCOC(=O)C1CCCN(C(=O)Cc2c(C(=O)O)[nH]c3ccccc23)C1 (stereo not given),-7.59%,-0.39%,-0.1%,97.3%,96.9%,0.53%,3.59%
